L major viab: inhibitors of Leishmania major promastigote growth | inhibition, % at 10 µM | actives 9% (n = 200,000) | Leishmania major promastigotes, resazurin fluorescence viability; in the data active = inhibition above about 50%;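 note: promastigotes grown with compound for 44 hours at 28 °C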
S1P4 antag: human S1P4 receptor antagonism. AID 1510. O95977. actives 0.26% (n = 220,000). S1P4-expressing cells, antagonist mode, reporter read-out. inhibition, % at 4.98 µM; in the data active = inhibition above about 29%
S1P3 antag: S1P3 (human) receptor antagonism. AID 485. CHO S1P3 NFAT-BLA reporter, FRET fluorescence, antagonist mode. inhibition, % at 4.98 µM. actives 0.27% (n = 170,000);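 active = inhibition above the plate cutoff, the mean inhibition of test wells on that plate plus 3 SD, cut at about 28% in these data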;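 note: cells challenged with S1P at its EC80 of 0.8 µM; blue over green emission ratio from cleaved BLA substrate after 4 h stimulation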
Target sequence (Q99500 whole entry, looked up): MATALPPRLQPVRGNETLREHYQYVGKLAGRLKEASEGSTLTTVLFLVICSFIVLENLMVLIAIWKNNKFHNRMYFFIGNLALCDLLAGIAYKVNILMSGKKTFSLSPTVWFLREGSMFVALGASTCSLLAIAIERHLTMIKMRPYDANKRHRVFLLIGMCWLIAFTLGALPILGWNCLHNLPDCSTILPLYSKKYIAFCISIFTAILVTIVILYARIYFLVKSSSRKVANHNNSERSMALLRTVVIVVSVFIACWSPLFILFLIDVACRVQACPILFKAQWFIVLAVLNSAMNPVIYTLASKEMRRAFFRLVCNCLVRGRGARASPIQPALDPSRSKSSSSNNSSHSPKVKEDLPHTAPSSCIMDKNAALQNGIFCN
S1P4 ag: activates the human S1P4 receptor. O95977. S1P4-expressing cell line, agonist reporter assay. activation, % at 4.98 µM. actives 0.35% (n = 220,000). AID 1509; in the data active = activation above about 11%
Mdm2 ligase inh: inhibitors of human Mdm2 E3 ubiquitin ligase; Q00987; cell-based MDM2 ubiquitination luciferase reporter, 2 h; 0 = plate control, 100 = twice control, blank-subtracted; signal enhancement, % at 5 µM; actives 0.11% (n = 210,000);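 active = signal enhancement of 30% or more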;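 note: luminescence tracks abundance of the self-degrading MDM2-luciferase fusion protein; higher signal means inhibition of MDM2 E3 ligase activity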
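Material: Stable MDM2–luciferase fusion reporter cells | Amount: 2000 cells seeded into each well | Dosing: One concentration, 5 µM, with 0.2% DMSO | Incubation: 4 h cell settling then 2 h compound exposure, 37 °C | Measured by: Luciferase luminescence | Read-out basis: % enhancement relative to plate controls after blank subtraction | Benchmarks: Control and blank well means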
Hits are given with their value; – = inactive; · = no result given. This excerpt belongs to a sample that is enriched for hits.

SMILES	L major viab	S1P4 antag	S1P3 antag	S1P4 ag	Mdm2 ligase inh
CN(Cc1ccccc1)c1nc2c(c(=O)n(C)c(=O)n2C)n1CCSc1ncccn1	–	–	–	–	–
Cc1cc(OCCCCn2ccnc2)cc(C)c1Cl	99	–	–	–	–
CC(=O)Nc1ccc(C2=NN(C)C(=NCc3ccccc3)SC2)cc1	67	–	–	–	–
Cc1ccc(CNC(=O)CSc2ncccn2)cc1	–	–	·	–	–
Cc1ccc(C)c(NS(=O)(=O)c2ccc3[nH]c(=O)oc3c2)c1	–	–	–	–	–
CC(C)OCCCn1c(=N)c(C(N)=S)cc2c(=O)n3ccccc3nc21	100	–	·	–	–
O=S(=O)(c1ccc(Br)cc1)N1CCCN(Cc2cccc(F)c2)CC1	86	–	–	–	–
O=[N+]([O-])c1ccccc1NCCNS(=O)(=O)c1ccc(Cl)cc1	–	–	–	–	–
CCC(C)(C)n1nnnc1C(c1cc2ccc(OC)cc2[nH]c1=O)N1CCN(C2CCCCC2)CC1 (stereo unspecified)	–	–	–	–	–
COc1cc(-c2cc(C(=O)Nc3ccccc3N3CCOCC3)c3ccccc3n2)cc(OC)c1OC	61	–	–	–	–
CCOC(=O)C1(CCCc2ccccc2)CCN(C(=O)C2CCCN(C(N)=O)C2)CC1 (stereo unspecified)	–	–	–	–	–
O=S(=O)(N/N=C\C=C\c1ccccc1)c1ccc(Cl)cc1	92.2	–	·	–	–
CC(=O)Nc1ccc(N2CCCCC2)c(C(=O)Nc2cccc(C)c2)c1	81.5	–	·	–	–
CCCCC(=O)N(Cc1ccc(-c2ccccc2-c2nn[nH]n2)cc1)[C@H](C(=O)O)C(C)C	·	–	–	–	·
C=CCOc1ccc(/C=N/NC(=O)CN(c2cc(Cl)ccc2OC)S(=O)(=O)c2ccc(C)c([N+](=O)[O-])c2)cc1	97	–	–	–	–
C/C=C/C(=O)N1c2ccc(C)cc2C(C)=CC1(C)C	·	–	–	–	·
CCn1c2ccccc2c2cc(CN3CCN(S(=O)(=O)Cc4ccccc4)CC3)ccc21	55	–	–	–	–
CN1C(C(=O)NCc2ccc(OC(F)(F)F)cc2)CC2Cn3c(nc4cc(Cl)c(Cl)cc43)C21 (stereo unspecified)	·	·	·	·	–
CCCCNC(=S)N1CCn2cccc2C1c1ccc(F)cc1 (stereo unspecified)	52	–	–	–	–
Oc1c(C(Nc2cccc(C(F)(F)F)c2)c2cccnc2)ccc2cccnc12 (stereo unspecified)	100	–	–	–	–
Cc1ccc(NS(=O)(=O)c2cc(C(=O)NCCSC3CCCCC3)ccc2C)cc1	79	–	·	–	–
O=C(Cc1cn(Cc2cccc(Cl)c2)c2ccccc12)N1CCCCCC1	98.8	–	–	–	–
O=C(O)CCN1C(=O)/C(=C/c2cn(-c3ccccc3)nc2-c2cccs2)SC1=S	–	–	–	–	–
O=C(Nc1ccccn1)C(=O)N1CCCCC1	–	–	·	–	·
O=C(CSc1nc2cc(Cl)ccc2o1)c1cccs1	57.0	–	–	–	–
SMILES	L major viab	S1P4 antag	S1P3 antag	S1P4 ag	Mdm2 ligase inh
COc1ccc(C(=O)N/N=C/c2cc(Br)ccc2O)cc1OC	·	–	–	–	–
CCOCCCNCc1ccc(OC)c(OC)c1	79.9	–	–	–	–
COc1ccc(C2C3=C(Nc4ncnn42)c2ccccc2CC3)cc1OC (stereo unspecified)	–	–	–	–	–
COc1ccc(CCC(=O)Nc2cccc(Cl)c2)cc1	–	–	–	–	·
CCCNCc1cc(OC)c(OCC(=O)NCCc2ccccc2)cc1Br	55	–	–	–	–
NC(=O)Cc1ccc(Nc2nnc(-c3ccc(O)cc3)c3ccccc23)cc1	–	–	–	–	–
O=C(N/N=C/c1ccccn1)c1cccs1	77	–	–	–	–
OC(COCc1ccc(Cl)cc1)CN1CCN(c2ccccn2)CC1 (stereo unspecified)	–	–	–	–	–
COc1ccc(/C=C/CN2CCN(Cc3ccccc3)C(CCO)C2)cc1 (stereo unspecified)	–	–	–	–	–
O=C(c1ccc(F)cc1)N1CCN(C2CCC(c3ccccc3)CC2)CC1 (stereo unspecified)	92	–	–	–	–
Cc1ccc(O)c(C(=O)c2cnn(C(=O)COc3ccccc3C#N)c2)c1	·	–	–	–	–
NC(=S)n1[nH]c(-c2ccc([N+](=O)[O-])cc2)c(N=Nc2ccccc2[N+](=O)[O-])c1=O	–	–	–	–	–
Cn1ncc(N=Cc2ccccc2)c1C(=O)Nc1cccc(Cl)c1	–	–	·	–	–
O=C(Nc1ccc(C(=O)O)cc1)/C(=C/c1cccc(Br)c1)NC(=O)c1ccco1	–	–	–	–	–
Cc1ccc(C2(CC(=O)N3CCCC3)CCOC(C(C)C)C2)cc1 (stereo unspecified)	–	–	·	–	–
CCCCN(C)Cc1c(C)[nH]c2c(Cl)cccc2c1=O	100	–	–	–	–
Cc1ccc2nc(/C(C#N)=C\c3ccc([N+](=O)[O-])o3)[nH]c2c1	100	–	·	–	–
O=C(CCCSc1nc2ccccc2c(=O)[nH]1)c1ccc(F)cc1	–	–	–	–	–
Cc1ccc(C)c(S(=O)(=O)Nc2ccc3scnc3c2)c1	–	–	–	–	–
CCOC(=O)C1(Cc2ccc(Cl)cc2)CCN(C(=O)c2cnc(C)cn2)CC1	·	–	–	–	–
OCCNCc1cccc(OCc2ccc(Cl)cc2)c1	54	–	–	–	–
CC(C(=O)Nc1cccc([N+](=O)[O-])c1)N1CCN(C/C=C/c2ccccc2)CC1 (stereo unspecified)	81.5	–	–	–	–
O=C(NN=C(Cc1ccccc1)Cc1ccccc1)c1ccc(F)cc1	–	–	–	–	–
O=[N+]([O-])c1cccc(/C=N/Nc2nc(N3CCOCC3)nc(N3CCOCC3)n2)c1	73	–	–	–	–
CCc1ccc(C(=O)NNC(=S)Nc2ccc(S(N)(=O)=O)cc2)s1	–	–	–	–	–
COC(=O)c1c(NC(=O)CN2CCC3(O)CCCCC3C2c2ccccc2OC)sc(C)c1C (stereo unspecified)	–	–	–	–	–
Cc1ccc(-c2noc(CSc3nnc(Cc4cccs4)n3-c3ccccc3)n2)cc1	–	–	·	–	–
Cc1ccc(N(CC(=O)N/N=C/c2cccc(Br)c2)S(C)(=O)=O)cc1	–	–	–	–	–
COc1ccc(NC(=O)CCC(=O)OCc2ccc([N+](=O)[O-])cc2)cc1	–	–	–	–	–
